According to ChEMBL document CHEMBL4364242, “Novel cationic bis(acylhydrazones) as modulators of Epstein-Barr virus immune evasion acting through disruption of interaction between nucleolin and G-quadruplexes of EBNA1 mRNA” (Eur J Med Chem, 2019):
Calls of active or inactive are those of the source. The rule behind the calls is not given here.

How the values were obtained:
human gammaherpesvirus 4 [1] = assay: Binding affinity to EB virus F-g4-EBNA1 mRNA assessed as increase in melting temperature at 1 uM by fluorescence method
human gammaherpesvirus 4 [2] = assay: Binding affinity to EBNA1 G4-quadruplex in human H1299 cells assessed as EB virus EBNA1 deleted GAr expression at 10 uM incubated for 40 hrs by western blot analysis; type: cell-based
Summary of the method: (§1)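 H1299 cells in RPMI-1640 with 10% FBS at 37 °C, 5% CO2, transiently transfected with EBNA1 or EBNA1ΔGAr constructs, then treated with 10 μM compound (DMSO vehicle) for 40 h. Lysates taken 48 h post-transfection and western blotted with anti-EBNA1 (OT1X). Levels normalized to GAPDH; at least three repeats.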

human gammaherpesvirus 4 [3] = assay: Binding affinity to EBNA1 G4-quadruplex in human H1299 cells assessed as EB virus EBNA1 expression at 10 uM incubated for 40 hrs by western blot analysis; type: cell-based; summary of the method: as §1
[4] = Binding affinity to […] (unknown origin) assessed as increase in melting temperature at 1 uM by fluorescence method
Summary of the method: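 Labeled F-myc22-T DNA (5'-FAM/3'-TAMRA) melted with 1 μM ligand in K-1 buffer (10 mM LiAsO2Me2, 1 mM KCl, 99 mM LiCl, pH 7.3). Ramp 0.5 °C/min from 25 to 95 °C. Tm taken from first-derivative maxima and ΔTm calculated versus ligand-free control.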

NCI-H1299 [5] = assay: Effect on 235Gar-OVA expression in human H1299 cells at 10 uM incubated for 40 hrs by western blot analysis; type: functional; parameters: unit not given here
Summary of the method: (§2)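 OVA or 235GAr-OVA constructs transiently transfected into H1299 cells, followed by 40 h exposure to 10 μM compound or DMSO. Whole-cell lysates immunoblotted with rabbit anti-OVA; signal normalized to GAPDH. Experiments repeated at least three times.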

Homo sapiens = species on record: Homo sapiens; assay: Binding affinity to […] assessed as increase in melting temperature at 1 uM by fluorescence method
Summary of the method: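 F-25TAG-T telomeric DNA (5'-FAM/3'-TAMRA) melted with 1 μM ligand in K-100 buffer (10 mM LiAsO2Me2, 100 mM KCl, pH 7.3). Heating 25–95 °C at 0.5 °C/min. ΔTm derived from first-derivative Tm maxima relative to the no-ligand run.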

[6] = Displacement of TO from EB virus g4-EBNA1 mRNA measured after 5 mins by FID assay; parameters: species or system human gammaherpesvirus 4
Summary of the method: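 g4-EBNA1 RNA annealed 95 °C 5 min in K100 buffer (10 mM KAsO2Me2, 100 mM KCl, 1 mM EDTA, 1% DMSO), then mixed with TO; final 0.25 μM RNA and 0.5 μM TO, ligand 0–2.5 μM. Fluorescence read after 5 min shaking (485/520 nm), in duplicate. Displacement = 100×(1−F/F0); DC50 interpolated from the curve.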

NCI-H1299 [7] = assay: Effect on OVA expression in human H1299 cells at 10 uM incubated for 40 hrs by western blot analysis; type: functional; parameters: unit not given here; summary of the method: as §2
NCI-H1299 [8] = assay: Cytotoxicity against 235Gar-OVA-over expressing human H1299 cells at 10 uM incubated for 40 hrs; type: cell-based; conditions: nci-h1299, 40 h
NCI-H1299 [9] = assay: Cytotoxicity against OVA-over expressing human H1299 cells at 10 uM incubated for 40 hrs; type: cell-based; conditions: nci-h1299, 40 h
[10] = Inhibition of recombinant NCL (unknown origin)/EB virusG4-EBNA1 mRNA interaction at 10 uM by RNA pull-down assay
Summary of the method: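 Biotin-TEG RNA (g4-EBNA1 or non-G4 GM) folded in 10 mM Tris pH 7.5, 100 mM KCl, 0.1 mM EDTA (95 °C 5 min, cooled 2 °C/min), then bound to blocked streptavidin beads. 200 ng recombinant NCL added for 90 min at room temperature with 10 μM compound or DMSO. Beads washed up to 800 mM KCl; eluates western-blotted for NCL.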

Structure (SMILES)	Activity (human gammaherpesvirus 4 [1])	Activity (human gammaherpesvirus 4 [2])	Activity (human gammaherpesvirus 4 [3])	ΔTm [4] [°C]	Activity (NCI-H1299 [5])	ΔTm (Homo sapiens) [°C]	IC50 [6] [nM]	Activity (NCI-H1299 [7])	ΔTm (human gammaherpesvirus 4 [1]) [°C]	Activity (NCI-H1299 [8])	Activity (NCI-H1299 [9])	fold change (FC) [10]
C[n+]1ccc(/C=N/NC(=O)c2ccc3ccc(C(=O)N/N=C/c4cc[n+](C)c5ccccc45)nc3n2)c2ccccc21.[I-].[I-]	Active	inactive	inactive	15 to 30	95	15 to 30	610	100				
CC[n+]1cccc2cc(/C=N/NC(=O)c3ccc4ccc5ccc(C(=O)N/N=C/c6ccc7c(ccc[n+]7CC)c6)nc5c4n3)ccc21.[I-].[I-]		inactive	inactive	15 to 30	80	15 to 30	590	96	20 to 30			
O=C(N/N=C/c1ccc2c(ccc[n+]2Cc2ccccc2)c1)c1ccc2ccc(C(=O)N/N=C/c3ccc4c(ccc[n+]4Cc4ccccc4)c3)nc2n1.[Br-].[Br-]	Active	inactive	inactive	15 to 30	104	15 to 30	1090	108				
C[n+]1ccc(/C=N/NC(=O)c2ccc3ccc4ccc(C(=O)N/N=C/c5cc[n+](C)cc5)nc4c3n2)cc1.[I-].[I-]		Active	Active	15 to 30	78	15 to 30	320	76	10 to 20			
CC[n+]1cccc2cc(/C=N/NC(=O)c3cc(C(=O)N/N=C/c4ccc5c(ccc[n+]5CC)c4)ncn3)ccc21.[I-].[I-]		Active	Active		48		> 2500	47		Toxic	Toxic	
C[n+]1ccc(/C=N/NC(=O)c2cccc(C(=O)N/N=C/c3cc[n+](C)cc3)n2)cc1.[I-].[I-]		inactive	inactive		106		2320	93	< 10			
C[n+]1ccc(C=NNC(=O)c2ccc3ccc4ccc(C(=O)NN=Cc5cc[n+](C)cc5)nc4c3n2)cc1.[I-].[I-]										Toxic	Toxic	
C[n+]1cc(NC(=O)c2ccc3ccc4ccc(C(=O)Nc5cc6ccccc6[n+](C)c5)nc4c3n2)cc2ccccc21				> 35		> 35	310		30			2
O=C(N/N=C/c1cc[n+](Cc2ccccc2)c2ccccc12)c1cccc(C(=O)N/N=C/c2cc[n+](Cc3ccccc3)c3ccccc23)n1.[Br-].[Br-]	Active	Active	Active	15 to 30	134	15 to 30	390	149				
O=C(N/N=C/c1ccc2c(ccc[n+]2Cc2ccccc2)c1)c1cccc(C(=O)N/N=C/c2ccc3c(ccc[n+]3Cc3ccccc3)c2)n1.[Br-].[Br-]	Active	Active	Active	15 to 30	58	15 to 30	720	70		Toxic	Toxic	
C[n+]1ccc(/C=N/NC(=O)c2cc(C(=O)N/N=C/c3cc[n+](C)c4ccccc34)ncn2)c2ccccc21.[I-].[I-]		inactive	inactive		89		740	103				
O=C(N/N=C/c1cc[n+](Cc2ccccc2)c2ccccc12)c1ccc2ccc(C(=O)N/N=C/c3cc[n+](Cc4ccccc4)c4ccccc34)nc2n1.[Br-].[Br-]	Active	inactive	inactive	15 to 30	106	15 to 30	710	93				
C[n+]1ccc(/C=N/NC(=O)c2cc(C(=O)N/N=C/c3cc[n+](C)cc3)ncn2)cc1.[I-].[I-]		inactive	inactive		80		> 2500	92				
CC[n+]1cccc2cc(/C=N/NC(=O)c3cccc(C(=O)N/N=C/c4ccc5c(ccc[n+]5CC)c4)n3)ccc21.[I-].[I-]	Active	inactive	inactive	15 to 30	86	15 to 30	740	98				
O=C(N/N=C/c1ccc2c(ccc[n+]2Cc2ccccc2)c1)c1cc(C(=O)N/N=C/c2ccc3c(ccc[n+]3Cc3ccccc3)c2)ncn1.[Br-].[Br-]		Active	Active		139		> 2500	137				
O=C(N/N=C/c1ccc2c(ccc[n+]2Cc2ccccc2)c1)c1ccc2ccc3ccc(C(=O)N/N=C/c4ccc5c(ccc[n+]5Cc5ccccc5)c4)nc3c2n1.[Br-].[Br-]		inactive	inactive	15 to 30	111	15 to 30	650	94	20 to 30			
CC[n+]1cccc2cc(/C=N/NC(=O)c3ccc4ccc(C(=O)N/N=C/c5ccc6c(ccc[n+]6CC)c5)nc4n3)ccc21.[I-].[I-]	Active	inactive	inactive	15 to 30	82	15 to 30	800	111				
O=C(N/N=C/c1cc[n+](Cc2ccccc2)c2ccccc12)c1ccc2ccc3ccc(C(=O)N/N=C/c4cc[n+](Cc5ccccc5)c5ccccc45)nc3c2n1.[Br-].[Br-]		inactive	inactive	15 to 30	96	15 to 30	340	114	20 to 30			
C[n+]1ccc(/C=N/NC(=O)c2ccc3ccc(C(=O)N/N=C/c4cc[n+](C)cc4)nc3n2)cc1.[I-].[I-]		inactive	inactive		112		930	99	< 10			
O=C(N/N=C/c1cc[n+](Cc2ccccc2)c2ccccc12)c1cc(C(=O)N/N=C/c2cc[n+](Cc3ccccc3)c3ccccc23)ncn1.[Br-].[Br-]		inactive	inactive		108		1240	106				
